From paper PMC9059116 (Journal of Medicinal Chemistry, 2022)

Legend:
Assay type in all cases: cell-based
[1] = system: eIF4E phosphorylation (MNK1/2 activity) in MDA-MB-231 cells; assay: western blot of eIF4E phosphorylation; conditions: for inhibition of eIF4E phosphorylation: MDA-MB-231 cells, 24 h, western blot
How it was run: (§1)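 MDA-MB-231 cells were grown in DMEM with 10% heat-inactivated FBS and penicillin/streptomycin, seeded at 6000 cells/cm² 24 h before treatment. DMSO was kept below 0.5%, with DMSO as negative control. Immunoblotting used ECL detection, with β-actin (1:20 000) probed.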

MDA-MB-231 cells = assay: crystal violet growth assay, MDA-MB-231; conditions: MDA-MB-231, 72 h, up to 200 nM
How it was run: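 Cells kept in DMEM (4.5 g/L glucose) with 10% heat-inactivated FBS and penicillin/streptomycin at 37 °C, 5% CO2. Seeded at 6000 cells/cm², treated 24 h later for 72 h; DMSO kept below 0.5%, DMSO as negative control. Fixed 30 min in 4% formaldehyde, PBS washes, stained 15 min with 0.5% crystal violet, dye dissolved in 15% AcOH, OD 595 nm. Three independent experiments, standard deviation.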

[2] = system: MNK1 phosphorylation at T209/214 in MDA-MB-231 cells; assay: western blot of MNK1 phosphorylation at T209/214 in MDA-MB-231 cells; conditions: MDA-MB-231, 24 h
How it was run: as §1

[3] = target: MNK1-eIF4G interaction in HEK-293 cells (Homo sapiens, UniProt Q9BUB5); assay: immunoprecipitation of endogenous eIF4G, MNK1-eIF4G interaction in HEK-293 cells; conditions: HEK-293, 20 μM EB1 or 100 nM eFT508, UV irradiation and 40 min recovery
How it was run: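 HEK-293 cells were treated 24 h with DMSO or inhibitor, then UV-irradiated (60 J/m²) and recovered 40 min at 37 °C. Anti-eIF4G was bound to protein A beads (4 h, 4 °C), then incubated overnight at 4 °C with about 2 mg precleared lysate. Beads were washed, boiled 5 min at 95 °C, and probed for MNK1 by immunoblot.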

Chain of MNK1-eIF4G interaction in HEK-293 cells (Q9BUB5 1-424 isoform Q9BUB5-2): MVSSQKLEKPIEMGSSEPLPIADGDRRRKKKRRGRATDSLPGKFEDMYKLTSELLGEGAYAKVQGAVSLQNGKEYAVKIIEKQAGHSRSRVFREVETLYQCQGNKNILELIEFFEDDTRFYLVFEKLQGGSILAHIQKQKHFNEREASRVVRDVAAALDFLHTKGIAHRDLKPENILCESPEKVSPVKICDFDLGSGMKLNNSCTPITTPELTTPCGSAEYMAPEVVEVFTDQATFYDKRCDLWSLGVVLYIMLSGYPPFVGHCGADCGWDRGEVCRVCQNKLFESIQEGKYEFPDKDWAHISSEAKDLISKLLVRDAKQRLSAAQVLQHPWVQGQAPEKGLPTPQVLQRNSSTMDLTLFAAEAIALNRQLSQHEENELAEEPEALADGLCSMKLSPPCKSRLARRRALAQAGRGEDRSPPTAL

SMILES | inhibition of eIF4E phosphorylation [1] | effect on cell growth (MDA-MB-231 cells) | effect on activating phosphorylation of MNK1 at T209/214 [2] | effect on interaction between MNK1 and eIF4G [3] | inhibition of eIF4E phosphorylation after UV stimulation ([1]; MDA-MB-231, pretreatment with inhibitor, UV irradiation, 40 min recovery) | inhibition of eIF4E phosphorylation ([1]; listed as EB1)
Cc1cc(Nc2cc(N)ncn2)c(=O)n2c1C(=O)NC21CCCCC1 [eFT508 (3), eFT508] | complete inhibition of eIF4E phosphorylation can be already observed at low nanomolar concentrations | not able to inhibit the growth | strongly induced phosphorylation of MNKs at T209/214 | strongest interaction of eIF4G with MNK1 | – | –
Nc1n[nH]c2nc(-c3ccccc3)cc(-c3ccccc3)c12 [6b, 4,6-Diphenyl-1H-pyrazolo[3,4-b]pyridin-3-amine] | clear inhibition of eIF4E phosphorylation | – | – | – | strongly inhibited eIF4E phosphorylation | more potent than CGP5738 but less active than the eFT508
Nc1ncnc2[nH]nc(Nc3ccc(F)cc3)c12 [CGP57380 (2), CGP57380] | – | – | strongly induced phosphorylation of MNKs at T209/214 | – | – | –
